High-throughput results (PubChem)
In the library only some 2.1% were active in any assay of this set; here they are far more common.
GSK3 alpha inh: blocks human GSK-3 alpha kinase; P49840; ADP-Glo luminescence, 60 min; inhibition, % at 10 µM; hit rate 0.1% among 320,000; AID 2650;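 active means more than half of replicates show inhibition above 20%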;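 further: GST-tagged GSK-3 alpha with peptide substrate and 25 µM ATP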
GSK3B inh: human GSK3beta kinase inhibition | P49841 | GST-GSK3beta kinase, ADP-Glo luminescence, 60 min; active compounds read low | activity score (negative = inhibition), % at 10 µM | hit rate 0.038% among 300,000 | AID 2097;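 active means more than half of replicate wells score below -50%, meaning over 50% inhibition versus plate controls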
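Test system: GST-fused GSK3beta enzyme, cell-free | Quantity: 1.6 ng GST-GSK3beta enzyme per well | Reagent: 25 µM ATP with peptide substrate | Schedule: 60 min enzyme reaction, room temperature | Signal: Luminescent ADP-Glo measurement of ADP formed | Read-out basis: Score relative to plate controls | Control set: DMSO and 20 µM GW8510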
MEKK2 WT-MEK5: raises or lowers MEK5 binding to wildtype human MEKK2 PB1 domain. Q9Y2U5. bead flow cytometry, Alexa488-MEK5 binding to MEKK2 WT; actives lie on both sides. binding response (% of control), % at 10 µM. hit rate 1.1% among 290,000; in the data active means binding response below about 67% or above about 130%
STK33 inh: inhibitors of human STK33 kinase; purified STK33, MBP phosphorylation, ADP-Glo luminescence; hit rate 0.073% among 320,000; Q9BYT3; inhibition, % at 10 µM;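 active means inhibition at or above 25%, using the most active replicate where run in duplicate; inactive means inhibition below 25%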
Target sequence (Q9BYT3 whole entry, looked up): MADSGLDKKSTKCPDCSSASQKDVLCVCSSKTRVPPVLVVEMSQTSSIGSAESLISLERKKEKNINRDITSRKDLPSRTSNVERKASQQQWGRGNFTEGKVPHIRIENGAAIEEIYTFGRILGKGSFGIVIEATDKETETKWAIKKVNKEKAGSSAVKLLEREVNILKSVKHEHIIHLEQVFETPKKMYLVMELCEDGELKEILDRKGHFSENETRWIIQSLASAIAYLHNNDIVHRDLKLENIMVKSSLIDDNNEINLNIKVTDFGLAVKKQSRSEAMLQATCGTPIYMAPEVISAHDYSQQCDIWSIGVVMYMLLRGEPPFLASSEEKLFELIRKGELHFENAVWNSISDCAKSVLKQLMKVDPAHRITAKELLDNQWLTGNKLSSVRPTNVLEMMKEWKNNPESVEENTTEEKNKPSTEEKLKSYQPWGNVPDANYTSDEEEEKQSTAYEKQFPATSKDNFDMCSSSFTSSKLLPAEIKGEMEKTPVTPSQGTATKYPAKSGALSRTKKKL
MEKK3 PB1 HTS: modulators (inhibitors or enhancers) of MEK5 binding to human MEKK3 PB1 domain; Q99759; bead-based flow cytometry, Alexa488-MEK5 binding to MEKK3; actives lie on both sides; 0 = blocked by unlabeled MEK5, 100 = vehicle; binding response (% of control), % at 10 µM; hit rate 1.4% among 290,000; AID 1529;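 active means binding response more than 3 SD above or below the average of its plate-row segment, actives on both sides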;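 further: Alexa488 bead fluorescence after subtracting the streptavidin-only scavenger bead signal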
MEKK2mut PB1 HTS: signal of MEK5 binding to mutant human MEKK2 PB1 domain; bead flow cytometry, Alexa488-MEK5 binding to MEKK2 mutant; percent response, % at 10 µM; hit rate 0.35% among 290,000; AID 1530; in the data active means percent response above about 24%, passing the limit was not always enough
MEKK2wt confirm: raises or lowers MEK5 binding to wildtype human MEKK2, retest; shares compounds with MEKK3 PB1 HTS; bead flow cytometry, Alexa488-MEK5 binding to MEKK2 WT; actives lie on both sides; binding response (% of control), % at 10 µM; hit rate 2.4% among 5,900; AID 1892; in the data active means binding response below about 16% or above about 210%; inactive means in between
MEKK2mut-MEK5: signal of MEK5 binding to mutant human MEKK2, retest | AID 1893 | percent response, % at 10 µM | bead flow cytometry, Alexa488-MEK5 binding to MEKK2 mutant | shares compounds with MEKK3 PB1 HTS | hit rate 2% among 5,900; in the data active means percent response mostly above about 71%, no sharp cut-off; inactive means mostly below about 38%;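 further: higher means compound restores mutant binding toward wildtype level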
MEKK3 confirm: confirmation of inhibitors of MEK5 binding to human MEKK3; shares compounds with MEKK3 PB1 HTS; bead flow cytometry, Alexa488-MEK5 binding to MEKK3; active compounds read low; binding response (% of control), % at 10 µM; hit rate 1.8% among 5,900; AID 1894;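 active means binding response below 72% of control, or above a set upper limit, though filed actives all read lower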;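 further: lower values mean stronger disruption of MEK5 binding to MEKK3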
Hits are given with their value; 0 = inactive; - = no result shown; [ ] = remark or other dose.

SMILES	GSK3 alpha inh	GSK3B inh	MEKK2 WT-MEK5	STK33 inh	MEKK3 PB1 HTS	MEKK2mut PB1 HTS	MEKK2wt confirm	MEKK2mut-MEK5	MEKK3 confirm
Cc1cccc(OCC(=O)NCc2ccc(F)cc2)c1	0	0	0	0	0	0	-	-	-
CCCN(CC(=O)Nc1ccccc1C)C(=O)/C=C/c1cccs1	-	0	0	-	140	0	0	0	0
Cc1ccc(NC(=O)C2CCCN2S(=O)(=O)c2ccc3c(c2)n(C)c(=O)c(=O)n3C)cc1 (stereo not given)	0	0	0	0	0	0	-	-	-
O=C(NCc1cccc(C(F)(F)F)c1)C1CC(c2ccc(C(F)(F)F)cc2)=NO1 (stereo not given)	0	0	0	0	0	0	-	-	-
COc1ccc(/C=N\NC(=O)c2cc(O)c(O)c(O)c2)cc1COc1ccc(C(=O)OCC(C)C)cc1	0	0	0	0	0	0	-	-	-
Cc1ccccc1OCC(=O)NNC(=O)c1ccc2c(=O)n3c(nc2c1)CCC3	0	0	-	0	-	-	-	-	-
CC1(C)CC(=O)c2cnc(NC3CC3)nc2C1	0	0	0	0	129	0	0	0	0
O=C(NCC(=O)N1CCN(c2ccccc2O)CC1)c1cccs1	0	0	-	0	-	-	-	-	-
CCOC(=O)c1c(NC(=O)c2cccs2)sc2c1CCCC2	0	0	-1.0[inhibitor]	0	1.0[inhibitor]	0	0	0	0
CCCc1c(C)nc2ccccc2c1SCCC#N	0	0	0	0	60.0[inhibitor]	0	0	0	0
Cn1c(=O)c2c(SCCN3CCOCC3)nc(C3CCCC3)nc2n(C)c1=O	0	0	0	0	58[inhibitor]	0	0	0	0
Cc1ccc(S(=O)(=O)N(CC(=O)N/N=C/c2ccco2)c2cc(Cl)cc(Cl)c2)cc1	0	0	0	0	128	0	0	0	0
O=C(NN1C(=O)c2cc(Br)ccc2NC1c1cc(Br)cc(Br)c1O)c1ccncc1 (stereo not given)	0	0	0	0	133	0	0	0	0
COc1ccc(NC(=O)CCC(=O)c2cccs2)cc1S(=O)(=O)Nc1ccc(Cl)cc1	0	0	0	0	0	0	-	-	-
CCOC(=O)c1ccc(NC(=S)NC2CCCC2)cc1	0	0	0	0	65.0[inhibitor]	0	0	0	0
Cc1ccc(Nc2cc(C)nc(NCc3ccccc3)n2)cc1	0	0	151	0	0	0	0	0	0
CCOC(=O)CCSc1nc(C)c2cc(C)c(C)cc2n1	0	0	0	0	0	0	-	-	-
O=S(=O)(NC(=S)NC1CCCCC1)c1ccc(Br)cc1	0	0	0	0	0	0	-	-	-
CC(OC(=O)c1ccncc1)C(=O)Nc1ccc([N+](=O)[O-])cc1Cl (stereo not given)	0	0	0	0	0	0	-	-	-
O=C(COC(=O)Cc1n[nH]c(=O)c2ccccc12)Nc1cccc(C(F)(F)F)c1	0	0	0	0	0	0	-	-	-
COc1cccc(SCc2noc(C(=O)NCCCN3CCOCC3)c2C(=O)NCCCN2CCOCC2)c1	0	0	0	0	0	0	-	-	-
Cc1cc(Br)ccc1SCC(=O)OCC(=O)NC1CCCC1	0	0	0	0	0	0	-	-	-
CC(OC(=O)c1ccncc1)C(=O)NC1CCCC1 (stereo not given)	0	0	0	0	0	0	-	-	-
CCN(CC)c1c2c(c(C#N)c3nc4ccccc4n13)CCC2	0	0	0	0	69[inhibitor]	0	0	0	0
O=C(O)CCc1ccc(S(=O)(=O)Nc2ccc(OCc3ccccc3)cc2)cc1	0	-	0	0	0	0	-	-	-
SMILES	GSK3 alpha inh	GSK3B inh	MEKK2 WT-MEK5	STK33 inh	MEKK3 PB1 HTS	MEKK2mut PB1 HTS	MEKK2wt confirm	MEKK2mut-MEK5	MEKK3 confirm
CCc1nc(SCC(=O)N2CCOCC2)c2c(=O)n(C)c(=O)n(C)c2n1	0	0	0	0	0	0	-	-	-
O=c1onc(-c2ccccc2)n1-c1cc(Cl)cc(Cl)c1	0	0	-	0	-	-	-	-	-
O=C(Nn1c(O)c(C=C2N=c3ccccc3=N2)sc1=S)c1cccc(Cl)c1	0	0	49[inhibitor]	0	0	0	0	0	0
COCc1nnc(NS(=O)(=O)c2ccc(C)cc2)s1	0	0	0.0[inhibitor]	0	0.0[inhibitor]	0	0	0	0
C=CCn1c(-c2ccccc2)c[nH]c1=S	0	0	0	0	124	0	0	0	0
O=C(NCCc1ccc(C(F)(F)F)cc1)C1CCC(=O)N(CCCN2CCCC2=O)C1 (stereo not given)	0	0	0	0	0	0	-	-	-
Cc1ccc(NS(=O)(=O)c2cc([N+](=O)[O-])ccc2N/N=C/c2sc(N3CCOCC3)nc2-c2ccccc2)c(C)c1	0	0	-	0	10.0[inhibitor]	0	0	0	0
CCOC(=O)c1ccc2ncc(C(=O)OCC)c(NCCN3CCOCC3)c2c1	0	0	0	0	0	0	-	-	-
CC/C(=C(\c1ccccc1)c1ccc(OCCN(C)C)cc1)c1ccccc1	0	0	-	0	-	-	-	-	-
COc1ccc(NC(=O)CN2CCCC2c2cccs2)cc1S(=O)(=O)N1CCCCC1 (stereo not given)	0	-	-	0	-	-	-	-	-
CCN(CC)S(=O)(=O)c1cccc(-c2nnc(SCC(=O)NC)n2N)c1	0	0	7.0[inhibitor]	0	6.0[inhibitor]	0	0	0	0
CN1CCN(C2=Cc3cc(Cl)ccc3Sc3cc(F)ccc32)CC1	0	0	202.0	0	0	53.0	0	0	0
CN1Cc2sc(N)c(C#N)c2CC1(C)C	0	0	52[inhibitor]	0	0	0	0	0	0
CCN(CC)c1ccc2nc3c4ccccc4c(=O)cc-3oc2c1	0	0	53[inhibitor]	0	0	0	0	0	0
COCCCNC(=O)Cc1ccc(S(=O)(=O)N2CCOCC2)s1	0	-	-	0	-	-	-	-	-
O=c1c2c3c(sc2nc2n1CCCC2)CCC3	0	0	0	0	72.0[inhibitor]	0	0	0	0
